Results as given in ChEMBL document CHEMBL1139946, “1-Aryl-4,6-dihydropyrazolo[4,3-d][1]benzazepin-5(1H)-ones: a new class of antiproliferative agents with selectivity for human leukemia and breast cancer cell lines” (Eur J Med Chem, 2007).

Tests used:
K562 = assay: Antitumor activity against human K562 cells after 48 hrs by sulforhodamine B protein assay; assay type: functional; conditions: K562, 48 h
In short: (§1)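 Part of the NCI 60-cell-line screen. Compounds tested at five concentrations (10^-8 to 10^-4 M) with continuous exposure for 48 h. Cell growth read by sulforhodamine B protein assay, with percent growth from optical density of treated versus untreated control cultures. GI50 is the concentration giving 50% net growth inhibition.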

MDA-MB-435 = assay: Antitumor activity against human MDA-MB435 cells after 48 hrs by sulforhodamine B protein assay; assay type: functional; conditions: MDA-MB-435, 48 h; in short: as §1

COc1cccc2c1C(=O)c1c(O)c3c(c(O)c1C2=O)C[C@@](O)(C(=O)CO)C[C@@H]3O[C@H]1C[C@H](N)[C@H](O)[C@H](C)O1 [DOXORUBICIN]
GI50 (K562): 100 nM | GI50 (MDA-MB-435): 200 nM
